In publication PMC8358123 (International Journal for Parasitology: Drugs and Drug …, 2021):

Legend:
[1] = PMM cytotoxicity; format: cell-based, mouse; conditions: Swiss, mouse
[2] = system: T. b. rhodesiense (STIB-900 strain); test: In vitro activity against T. b. rhodesiense; format: cell-based; conditions: Trypanosoma brucei, read-out: T. b. rhod. EC50
Procedure, shortened: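 STIB-900 parasites, axenic in HMI-9 with 10% FBS at 37 °C and 5% CO2, seeded at 4×10^3 parasites/well. Test compound was given as ten 4-fold dilutions (top 64 μM, <1% DMSO). Growth period […], then resazurin added and fluorescence measured after 24 h. IC50 from a sigmoid variable-slope fit versus untreated controls; mean ± SEM, 2–4 experiments. Suramin as reference.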

[3] = system: T. b. brucei (Squib 427 strain); test: In vitro activity against T. b. brucei; format: cell-based; conditions: Trypanosoma brucei, read-out: T. b. bruc. EC50
[4] = MRC-5SV2 cytotoxicity; format: cell-based, human; conditions: human, MRC-5SV2 cells
Procedure, shortened: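 MRC-5SV2 cells (3×10^4 cells/mL) in MEM with Earl's salts, L-glutamine, NaHCO3 and 5% inactivated FCS, at 37 °C and 5% CO2. Exposure to test compound (ten 4-fold dilutions, top 64 μM, <1% DMSO) lasted 3 days. Resazurin was then added for 4 h at 37 °C, with fluorescence read at ex 550/em 590 nm. CC50 from % reduction relative to untreated (100%) and medium-only (0%) controls.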

[5] = system: T. cruzi Tulahuen CL2 β-galactosidase strain; test: In vitro activity against T. cruzi intracellular amastigotes in MRC-5SV2 cells; format: cell-based; conditions: Trypanosoma cruzi, MRC-5 SV2, 168 h, read-out: T. cruzi EC50
Procedure, shortened: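 Nifurtimox-sensitive Tulahuen CL2 β-galactosidase parasites infected MRC-5SV2 fibroblasts in MEM with 200 mM L-glutamine, 16.5 mM NaHCO3 and 5% inactivated FCS, at 37 °C and 5% CO2. Wells held 4×10^3 cells and 4×10^4 parasites. Test compound was given as ten 4-fold dilutions (top 64 μM, <1% DMSO) for 7 days. CPRG was then added for 4 h at 37 °C and absorbance read at 540 nm. IC50 from % reduction versus untreated-infected controls; mean ± SEM, 2–4 experiments. Benznidazole reference.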

[6] = system: L. infantum MHOM/MA (BE)/67; format: cell-based, Leishmania infantum; conditions: Leishmania infantum, Macrophage, in Mus musculus, 120 h, read-out: L. inf. EC50
Procedure, shortened: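 Intracellular amastigotes of hamster spleen origin infected Swiss mouse peritoneal macrophages (elicited 2 days with 2% potato starch), in RPMI-1640 with 5% inactivated FCS, at 37 °C and 5% CO2, 4.5×10^5 parasites/well. Test compound (ten 4-fold dilutions, top 64 μM, <1% DMSO) was added 2 h post-infection. After 5 days, amastigotes/macrophage were counted after 10% Giemsa. IC50 was derived from % reduction versus controls; mean ± SEM, 2–4 experiments. Miltefosine reference.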

[7] = PMM CC50, primary peritoneal mouse macrophages
[8] = MRC-5 CC50, MRC-5SV2 cells, 3 days incubation

| SMILES | CC50 at 5 days [1, 7] [µM] | EC50 [2] [µM] | EC50 [3] [µM] | CC50 at 3 days [4, 8] [µM] | EC50 [5] [µM] | CC50 at 5 days [1] [µM] | CC50 at 3 days [4] [µM] | EC50 [6] [µM] |
| --- | --- | --- | --- | --- | --- | --- | --- | --- |
| Cc1ncnc2c1c(F)cn2[C@@H]1O[C@H](CO)[C@@H](O)[C@H]1O [compound 6] | 32 | < 0.25 | 0.41 | 0.3 | < 0.25 |  |  |  |
| Cc1ncnc2c1c(Br)cn2[C@@H]1O[C@H](CO)[C@@H](O)[C@H]1O [compound 8] | 32 | 3.84 | > 64 | 39.6 | 5.28 |  |  |  |
| Cc1cn([C@@H]2O[C@H](CO)[C@@H](O)[C@H]2O)c2ncnc(C)c12 [compound 9] | > 64 | 0.45 ± 0.08 | 0.82 ± 0.32 | > 64 | 1.54 ± 0.52 |  |  |  |
| Cc1ncnc2c1c(SC(F)(F)F)cn2[C@@H]1O[C@H](CO)[C@@H](O)[C@H]1O [compound 11] | > 64 | > 64 | > 64 |  | 30.9 |  |  |  |
| C=Cc1cn([C@@H]2O[C@H](CO)[C@@H](O)[C@H]2O)c2ncnc(C)c12 [compound 12] | > 64 | 2.2 ± 0.11 | 2.73 ± 0.28 | > 64 | 6.95 ± 1.29 |  |  |  |
| C=C(C)c1cn([C@@H]2O[C@H](CO)[C@@H](O)[C@H]2O)c2ncnc(C)c12 [compound 14] | > 64 | < 0.25 | 0.5 | 1.49 | 5.04 |  |  |  |
| Cc1ncnc2c1c(C(C)C)cn2[C@@H]1O[C@H](CO)[C@@H](O)[C@H]1O [compound 15] | > 64 | 0.51 | 0.67 | 0.3 | 29.1 |  |  |  |
| Cc1ncnc2c1c(C1=CCCC1)cn2[C@@H]1O[C@H](CO)[C@@H](O)[C@H]1O [compound 16] | > 64 | > 64 | > 64 | > 64 | > 64 |  |  |  |
| Cc1ncnc2c1c(C1CCCC1)cn2[C@@H]1O[C@H](CO)[C@@H](O)[C@H]1O [compound 17] | > 64 | 53.6 | > 64 | > 64 | 48.9 |  |  |  |
| Cc1ncnc2c1c(C1=CCCCC1)cn2[C@@H]1O[C@H](CO)[C@@H](O)[C@H]1O [compound 18] | > 64 | > 64 | > 64 | > 64 | > 64 |  |  |  |
| Cc1ncnc2c1c(C1CCCCC1)cn2[C@@H]1O[C@H](CO)[C@@H](O)[C@H]1O [compound 19] | > 64 | > 64 | > 64 | > 64 | > 64 |  |  |  |
| Cc1ncnc2c1c(C1=CCOCC1)cn2[C@@H]1O[C@H](CO)[C@@H](O)[C@H]1O [compound 20] | > 64 | 9.75 ± 0.02 | 12.3 ± 2.45 | > 64 | 2.87 ± 0.28 |  |  |  |
| Cc1ncnc2c1c(C1CCOCC1)cn2[C@@H]1O[C@H](CO)[C@@H](O)[C@H]1O [compound 21] | > 64 | 12 ± 1.75 | 15.1 ± 1.02 | > 64 | 3.98 ± 0.94 |  |  |  |
| Cc1ncnc2c1c(C1=CCN(C)CC1)cn2[C@@H]1O[C@H](CO)[C@@H](O)[C@H]1O [compound 23] |  | > 64 | > 64 |  | > 64 | > 64 | > 64 | > 64 |
| Cc1ncnc2c1c(-c1ccccc1)cn2[C@@H]1O[C@H](CO)[C@@H](O)[C@H]1O [compound 24] | > 64 | > 64 | > 64 | > 64 | 40.3 |  |  |  |
